Consider ten compounds from ChEMBL document CHEMBL1129733, “Aminoacetyl moiety as a potential surrogate for diacylhydrazine group of SC-51089, a potent PGE2 antagonist, and its analogs” (J Med Chem, 1996).

The species entered for test [1] is Mus musculus. Briefly: Antinociceptive activity in mouse by using phenylbenzoquinone writing assay. The class given is functional. An outline of the steps: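 Mice given test compound at an initial screening dose of 30 mg/kg. ED50 determined only for compounds producing a response in seven of ten animals, with 95% confidence limits (p < 0.05).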
Test [2] addresses Prostaglandin E2 receptor EP1 (Cavia porcellus). Briefly: PGE-2 (EP1 subtype) antagonistic activity as PGE2-stimulated guinea pig ileum muscle strip assay. Conditions: read-out: pA2 (converted).

With `O=C(CCc1ccncc1)NNC(=O)N1Cc2ccccc2Oc2ccc(Cl)cc21`, in test [1], the ED50 (commonly the dose at which the effect has come halfway, by size or by number of responders) was found to be 6.8 mg/kg. In test [2], the Kb was 316 nM.

For `O=C(CCSCc1ccco1)CNC(=O)N1Cc2ccccc2Oc2ccc(Cl)cc21`, the Kb in test [2] is 63.1 nM.

In test [1], `CCS(=O)(=O)CCC(=O)NNC(=O)N1Cc2ccccc2Oc2ccc(Cl)cc21` showed an ED50 of 7.4 mg/kg. The Kb in test [2] was 1580 nM.

In the case of `O=C(NNC(=O)C(F)(F)C(O)c1ccccn1)N1Cc2ccccc2Oc2ccc(Cl)cc21` (stereo not drawn), it took a dose of 9.1 mg/kg to reach the 50% effect level in test [1] (ED50). The Kb in test [2] is 31.6 nM.

Regarding `O=C(CNC(=O)C(F)(F)C(O)c1ccccn1)N1Cc2ccccc2Oc2ccc(Cl)cc21` (stereo not drawn), in test [1], the ED50 was found to be 8.1 mg/kg.

With `CCS(=O)(=O)CCC(=O)CNC(=O)N1Cc2ccccc2Oc2ccc(Cl)cc21`, the Kb in test [2] is 2510 nM.

Take `O=C(CCSCc1ccco1)NCC(=O)N1Cc2ccccc2Oc2ccc(Cl)cc21`: the Kb in test [2] is 39.8 nM.

On to `O=C(CCc1ccncc1)NCC(=O)N1Cc2ccccc2Oc2ccc(Cl)cc21`, for which the Kb in test [2] was 2000 nM.

Turning to `CCS(=O)(=O)CCC(=O)NCC(=O)N1Cc2ccccc2Oc2ccc(Cl)cc21`, the Kb in test [2] was 2000 nM.

As for `O=C(CCSCc1ccco1)NNC(=O)N1Cc2ccccc2Oc2ccc(Cl)cc21`, the ED50 in test [1] was 0.9 mg/kg.
